Assays:
[1] = target: HsRen (renalase from H. sapiens) (Homo sapiens, UniProt Q5VYX0); assay: Reductive half-reaction of HsRen; assay type: biochemical; details: anaerobic, 25 °C; for increase in kred/Kd on addition of ADP: ADP 4–5 mM
Procedure, shortened: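 Anaerobic stopped-flow was run at 25 °C in 20 mM HEPES, pH 7.5, with glucose/glucose oxidase O2 scavenging. HsRen was 6–11 µM post-mix, and flavin reduction was read at 458 nm. DHNR runs included 2 mM octyl-β-glucoside.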

[2] = test system: renalase; assay: HPLC substrate analysis of reduced NR and NMN isomers with renalase; assay type: biochemical; details: ~12.5 µM renalase, 10 min, HPLC of borohydride-reduced mixtures, pH 7.5
Procedure, shortened: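 Each mixture was split: one half received renalase, the other served as the no-enzyme and stability control. After 10 min, enzyme was removed by 10 kDa ultrafiltration. Filtrates ran on isocratic C18 HPLC (same buffer) with detection at 260/370 nm, corrected for dilution.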

[3] = target: human renalase (Homo sapiens, UniProt Q5VYX0); assay type: biochemical, H. sapiens; details: for inhibition of 6DHNAD oxidation (reductive half reaction): 173 µM 6DHNAD, anaerobic
Sequence of human renalase (Q5VYX0 18-342): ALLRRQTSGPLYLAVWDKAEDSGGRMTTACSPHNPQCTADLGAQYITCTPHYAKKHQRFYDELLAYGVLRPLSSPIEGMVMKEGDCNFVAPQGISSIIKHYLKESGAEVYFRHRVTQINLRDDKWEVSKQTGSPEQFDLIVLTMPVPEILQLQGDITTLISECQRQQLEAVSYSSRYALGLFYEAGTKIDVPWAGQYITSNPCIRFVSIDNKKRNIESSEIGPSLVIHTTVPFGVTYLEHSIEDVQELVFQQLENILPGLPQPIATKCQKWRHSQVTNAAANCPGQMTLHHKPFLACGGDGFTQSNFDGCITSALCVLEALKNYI

[4] = target: HsRen (human renalase); details: cited from earlier work; for binding constants of the products: earlier work, no reference given
[5] = target: specific enzymes that have β-NADH as substrate; details: competitive; cited from earlier work
[6] = test system: E.coli malate dehydrogenase; details: competitive; cited from earlier work

Sequence of HsRen (renalase from H. sapiens) (Q5VYX0 18-342): as above

In the case of `NC(=O)C1=CN(C2OC(COP(=O)(O)O)C(O)C2O)CC=C1` (centres unmarked) [6DHNMN, 6-dihyronicotinamide mononucleotide], the “effect of AMP counterpart ligand on kred/Kd” value ([1]; pH 7.5) is reported as “no measurable difference” and the “consumed by renalase (substrate)” value [2] is reported as “consumed”.
With `NC(=O)C1=CN([C@@H]2O[C@H](COP(=O)(O)O)[C@@H](O)[C@H]2O)C=CC1` [4DHNMN, 4-dihydronicotinamide mononucleotide] the “difference in the Kd for 4DHNMN compared to 4DHNR” value ([3]; HsRen) was “six-fold” and the “inhibition of 6DHNAD oxidation (reductive half reaction)” value (“inhibition … (reductive half reaction)” below) ([3]; HsRen) was “inhibitory”.
With `NC(=O)C1=CN([C@@H]2O[C@H](CO)[C@@H](O)[C@H]2O)C=CC1` [4DHNR, 4-dihydronicotinamide riboside] the “inhibition … (reductive half reaction)” value ([3]; HsRen) was “inhibitory”.
For `Nc1ncnc2c1ncn2[C@@H]1O[C@H](COP(=O)(O)OP(=O)(O)O)[C@@H](O)[C@H]1O` [ADP, adenosine diphosphate], the Kd [3] was 15 mM.
For `NC(=O)c1ccc[n+]([C@@H]2O[C@H](COP(=O)([O-])OP(=O)(O)OC[C@H]3O[C@@H](n4cnc5c(N)ncnc54)[C@H](O)[C@@H]3O)[C@@H](O)[C@H]2O)c1` [β-NAD^+, oxidized nicotinamide adenine dinucleotide], the “binding constants of the products” value [4] is listed as “low millimolar”.
For `Nc1ncnc2c1ncn2[C@@H]1O[C@H](COP(=O)(O)O)[C@@H](O)[C@H]1O` [AMP, adenosine monophosphate], the “inhibition … (reductive half reaction)” value ([3]; HsRen) was “did not show measureable inhibition”.
In the case of `CNC(=O)c1cccnc1` [methyl nicotinamide], the “inhibition … (reductive half reaction)” value ([3]; HsRen) is reported as “did not show measureable inhibition”.
With `NC(=O)c1cccnc1` [nicotinamide] the IC50 [3] was over 68 mM and the “inhibition … (reductive half reaction)” value ([3]; HsRen) was “did not show measureable inhibition”.
For `NC(=O)c1ccc[n+]([C@@H]2O[C@H](COP(=O)([O-])O)[C@@H](O)[C@H]2O)c1` [NMN^+, nicotinamide mononucleotide], the “inhibition … (reductive half reaction)” value ([3]; HsRen) was “did not yield any substrate inhibition”.
In the case of `NC(=O)c1ccc[n+]([C@@H]2O[C@H](CO)[C@@H](O)[C@H]2O)c1` [NR^+, nicotinamide riboside], the IC50 [3] is reported as over 7.3 mM and the “inhibition … (reductive half reaction)” value ([3]; HsRen) is reported as “did not yield any substrate inhibition”.
For `NC(=O)C1=CC=CN([C@@H]2O[C@H](COP(=O)(O)O)[C@@H](O)[C@H]2O)C1` [2DHNMN, 2-dihydronicotinamide mononucleotide], the “consumed by renalase (substrate)” value [2] was “consumed”.
With `NC(=O)C1=CN([C@@H]2O[C@H](CO)[C@@H](O)[C@H]2O)CC=C1` [6DHNR, 6-dihydornicotinamide riboside] the “increase in kred/Kd on addition of ADP” value ([1]; pH 7.5) was 7 fold, the “increase in kred/Kd on addition of ADP” value ([1]; pH 7.5, listed as 6-dihydronicotinamide riboside) was “seven” and the “consumed by renalase (substrate)” value [2] was “consumed”.
In the case of `NC(=O)c1ccc[n+]([C@@H]2O[C@H](COP(=O)([O-])OP(=O)(O)OC[C@H]3O[C@@H](n4cnc5c(N)ncnc54)[C@H](OP(=O)(O)O)[C@@H]3O)[C@@H](O)[C@H]2O)c1` [β-NADP^+, oxidized nicotinamide adenine dinucleotide phosphate], the “binding constants of the products” value [4] is given as “low millimolar”.
In the case of `NC(=O)C1=CC=CN([C@@H]2O[C@H](CO)[C@@H](O)[C@H]2O)C1` [2DHNR], the “consumed by renalase (substrate)” value [2] is reported as “consumed”.
In the case of `NC(=O)C1=CN([C@@H]2O[C@H](COP(=O)(O)OP(=O)(O)OC[C@H]3O[C@@H](n4cnc5c(N)ncnc54)[C@H](O)[C@@H]3O)[C@@H](O)[C@H]2O)CC=C1` [6DHNAD, 6-dihydronicotinamide adenine dinucleotide], the Kd ([4]; read-out: measured dissociation constant for the substrate) is listed as 173 µM, the Ki values [5] is listed as “sub-micromolar range” and the Ki [6] is listed as 34 nM.
